The values below come from ChEMBL document CHEMBL1148787, “Novel substituted (pyridin-3-yl)phenyloxazolidinones: antibacterial agents with reduced activity against monoamine oxidase A and increased solubility” (J Med Chem, 2007).

Data set [1] is described as follows: Half life in Wistar rat at 10 mg/kg, iv. It is filed as ADME, organism-based. Conditions: in vivo. More on the design: dose 10 mg/kg, route intravenous. The essentials: (§1)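 Groups of three Wistar Han rats; bolus injection via cannulated jugular vein at 2 or 10 mg/kg. Serial 200 µL whole-blood samples at time intervals; plasma levels by LC-MS/MS; parameters by noncompartmental analysis.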

A short description of data set [2]: Clearance in Wistar rat at 10 mg/kg, iv. The class given is ADME, organism-based. More on the design: dose 10 mg/kg, route intravenous. The note with it: in vivo. A digest of the protocol: as §1
Data set [3] in a line: Volume of distribution in Wistar rat at 10 mg/kg, iv. The class given is ADME, organism-based. Details: dose 10 mg/kg, route intravenous. The note with it: in vivo, read-out: Vdss. The essentials: as §1
The subject of data set [4] is Staphylococcus aureus. In words: Antibacterial activity against methicillin-susceptible Staphylococcus aureus AP601055. The class given is functional. The essentials:
(§2)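 CLSI broth microdilution, 64 to 0.06 µg/mL, 2% DMSO final. Media: S. aureus, Mueller Hinton broth; H. influenzae, MHB plus 0.5% yeast extract, 15 µg/mL hematin, 1.5 µg/mL NAD; S. pneumoniae, MHB plus 0.65% lysed horse blood. 35 °C, aerobic (S. aureus) or 5% CO2.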

For data set [5], the system named is Streptococcus pneumoniae. Nature of the data set: Antibacterial activity against penicillin-susceptible Streptococcus pneumoniae AP671401. It is filed as functional. The essentials:
as §2

Data set [6] concerns Streptococcus pneumoniae. Nature of the data set: Antibacterial activity against linezolid-resistant Streptococcus pneumoniae. The class given is functional. The essentials: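 Broth microdilution per CLSI guidelines. Compounds were dissolved in 100% DMSO and diluted to 2% DMSO (v/v), 64 to 0.06 µg/mL, in 2.2% (w/v) Mueller Hinton broth with 0.65% (v/v) lysed horse blood. Plates were incubated at 35 °C in 5% CO2 and read at 620 nm.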

The subject of data set [7] is Haemophilus influenzae. Nature of the data set: Antibacterial activity against Haemophilus influenzae ATCC 51907. The class given is functional. The essentials:
as §2

Data set [8] is described as follows: Solubility by nephelometric analysis. The class given is physicochemical. The essentials:
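Nephelometry after diluting compounds into the MAO-A assay mixture (100 mM potassium phosphate, pH 7.4).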

Data set [9] addresses T1, Amine oxidase [flavin-containing] A (Homo sapiens, UniProt P21397).
T1 sequence (P21397 whole entry): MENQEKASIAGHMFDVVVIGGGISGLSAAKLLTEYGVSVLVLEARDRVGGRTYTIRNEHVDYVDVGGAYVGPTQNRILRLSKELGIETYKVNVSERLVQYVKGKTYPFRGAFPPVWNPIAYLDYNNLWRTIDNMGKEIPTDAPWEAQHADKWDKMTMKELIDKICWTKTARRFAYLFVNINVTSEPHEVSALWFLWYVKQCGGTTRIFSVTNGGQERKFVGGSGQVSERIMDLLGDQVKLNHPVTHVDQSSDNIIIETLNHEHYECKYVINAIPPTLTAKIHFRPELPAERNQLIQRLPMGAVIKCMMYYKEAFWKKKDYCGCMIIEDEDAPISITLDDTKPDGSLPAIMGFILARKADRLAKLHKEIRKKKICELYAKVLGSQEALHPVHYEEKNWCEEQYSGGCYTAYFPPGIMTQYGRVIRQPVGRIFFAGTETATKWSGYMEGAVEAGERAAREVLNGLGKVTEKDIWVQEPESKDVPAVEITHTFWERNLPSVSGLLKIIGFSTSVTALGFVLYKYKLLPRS
Nature of the data set: Inhibition of human liver MAOA expressed in yeast.

Data set [10] can be described thus: AUC in Wistar rat at 10 mg/kg, iv. It is filed as ADME, organism-based. More on the design: dose 10 mg/kg, route intravenous. The note with it: plasma. The essentials:
as §1

The nature of data set [11]: Oral bioavailability in Wistar rat at 10 mg/kg, po. The class given is ADME, organism-based. Conditions: in vivo. A digest of the protocol: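 Wistar Han rats, groups of three; 10 mg/kg given by oral gavage, compared against iv dosing. Serial whole-blood sampling, plasma drug by LC-MS/MS, noncompartmental pharmacokinetic analysis.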
For data set [12], the species on record is Homo sapiens. Nature of the data set: Protein binding in human plasma. The note with it: read-out: PPB (converted).
Data set [13] in a line: Half life in Wistar rat at 2 mg/kg, iv. The class given is ADME, organism-based. More on the design: dose 2 mg/kg, route intravenous. Conditions: in vivo. A digest of the protocol:
as §1

A short description of data set [14]: Clearance in Wistar rat at 2 mg/kg, iv. The class given is ADME, organism-based. Conditions: in vivo. More on the design: dose 2 mg/kg, route intravenous. A digest of the protocol:
as §1

The nature of data set [15]: Volume of distribution in Wistar rat at 2 mg/kg, iv. It is filed as ADME, organism-based. Details: dose 2 mg/kg, route intravenous. The note with it: in vivo, read-out: Vdss. The essentials: as §1
Data set [16] concerns Rattus norvegicus. Nature of the data set: AUC in Wistar rat at 2 mg/kg, iv. It is filed as ADME, organism-based, Plasma. Details: dose 2 mg/kg, route intravenous. Conditions: in vivo. A digest of the protocol:
as §1

By half-life is commonly meant the time in which the quantity being followed falls by half. A lower half-life goes with rapid decline. In general, clearance refers to a measure of how efficiently the substance is removed, as volume per time. Broadly, the solubility (kinetic) is the concentration staying in solution when a stock, usually in DMSO, is diluted into the medium. As usually defined, the Ki is a measure of affinity in units of concentration, obtained from inhibition or displacement. A word on the bioavailability: it is the share of a dose that reaches the circulation, judged against a reference dose that is usually intravenous. Read a low bioavailability as little systemic uptake.

In brackets after ≈: the same amount, converted by molar mass. Where only a bound is given, the exact number is not on record here.

The molecule `C[C@H](O)c1ccc(-c2ccc(N3C[C@H](Cn4ccnn4)OC3=O)cc2F)cn1` gave a half-life in data set [1] of 60 min. Further, the clearance in [2] is 25 mL/min/kg. Besides, in data set [3], the Vd worked out at 1.3 L/kg. Also, the MIC in data set [4] is 0.5 µg/mL (≈ 1.3 µM); in data set [5] it was less than 0.06 µg/mL; in [6], 1 µg/mL (≈ 2.61 µM); in data set [7], 2 µg/mL (≈ 5.22 µM). Also, in data set [8], the kinetic solubility is greater than 400 µM. The affinity in data set [9] corresponds to a Ki of 5.9 µM. This molecule also came in with an AUC in data set [10] of 6700 ng·h/mL. In data set [11], this molecule showed a bioavailability of 100%.
As to `O=C1O[C@@H](Cn2ccnn2)CN1c1ccc(-c2ccc(C(O)CO)nc2)c(F)c1` (some centres not stated), the half-life in data set [1] was 27 min. Also, the clearance in [2] was found to be 43 mL/min/kg. Also, in data set [3], the Vd is 1 L/kg. The MIC in data set [4] is 0.25 µg/mL (≈ 0.626 µM); in data set [5] it was less than 0.06 µg/mL; in [6], 1 µg/mL (≈ 2.5 µM); in data set [7], 1 µg/mL (≈ 2.5 µM). This molecule came in with a solubility (kinetic) in data set [8] greater than 400 µM. For the same molecule, the AUC in [10] was 3900 ng·h/mL. In addition, in data set [12], the fraction unbound was 0.54.
Take `COCc1ccc(-c2ccc(N3C[C@H](Cn4ccnn4)OC3=O)cc2F)cn1`: the MIC amounted to 0.5 µg/mL (≈ 1.3 µM) in [4], 0.13 µg/mL (≈ 0.339 µM) in data set [5], 1 µg/mL (≈ 2.61 µM) in data set [6] and 4 µg/mL (≈ 10.4 µM) in [7]. This molecule also showed a kinetic solubility in [8] of 100 µM (≈ 38.3 µg/mL). This molecule also showed a Ki in data set [9] of 1.7 µM.
For the molecule `Cc1cn(CC(=O)c2ccc(-c3ccc(N4C[C@H](Cn5ccnn5)OC4=O)cc3F)cn2)c(C)n1`, the half-life in data set [13] was 60 min. This molecule came in with a clearance in data set [14] of 13 mL/min/kg. Besides, the Vd in data set [15] amounted to 0.9 L/kg. The MIC in data set [4] was 0.25 µg/mL (≈ 0.526 µM); in [5] it was less than 0.06 µg/mL; in data set [6], 0.25 µg/mL (≈ 0.526 µM); in [7], 2 µg/mL (≈ 4.21 µM). Moreover, the kinetic solubility in data set [8] is 25 µM (≈ 11.9 µg/mL). This molecule also came in with a Ki in data set [9] greater than 11 µM. This molecule had an AUC in data set [16] of 2.6 ug/hr.ml. Also, the bioavailability in [11] is 14%. Further, in data set [12], the fraction unbound is 0.12.
The molecule `CCc1nccn1CC(=O)c1ccc(-c2ccc(N3C[C@H](Cn4ccnn4)OC3=O)cc2F)cn1` gave a half-life in data set [13] of 36 min. This molecule had a clearance in [14] of 23 mL/min/kg. Further, the Vd in data set [15] came to 0.9 L/kg. Also, the MIC was 0.5 µg/mL (≈ 1.05 µM) in [4], less than 0.06 µg/mL in data set [5], 0.5 µg/mL (≈ 1.05 µM) in [6] and 4 µg/mL (≈ 8.41 µM) in data set [7]. The same molecule showed a kinetic solubility in [8] of 100 µM (≈ 47.5 µg/mL). The molecule further yielded a Ki in [9] greater than 44 µM. In data set [16], this molecule returned an AUC of 1.6 ug/hr.ml.
On to `CN1CCN(CCCC(=O)c2ccc(-c3ccc(N4C[C@H](Cn5ccnn5)OC4=O)cc3F)cn2)CC1`, for which the MIC in data set [4] is 1 µg/mL (≈ 1.97 µM); in [5], less than 0.06 µg/mL; in [6], 0.5 µg/mL (≈ 0.985 µM); in data set [7], 8 µg/mL (≈ 15.8 µM). For the same molecule, the solubility (kinetic) in [8] was greater than 400 µM. The molecule also registered a Ki in data set [9] of 10.5 µM. Besides, in [12], the fraction unbound was 0.5.
Take `O=C(CCCN1CCOCC1)c1ccc(-c2ccc(N3C[C@H](Cn4ccnn4)OC3=O)cc2F)cn1`: the MIC stood at 0.5 µg/mL (≈ 1.01 µM) in [4], 0.13 µg/mL (≈ 0.263 µM) in data set [5], 0.5 µg/mL (≈ 1.01 µM) in data set [6] and 4 µg/mL (≈ 8.09 µM) in data set [7]. In [8], this molecule came in with a solubility (kinetic) of 100 µM (≈ 49.5 µg/mL). Besides, in [12], the fraction unbound is 0.35.
